Assays:
Albino Swiss mice [1] = assay: Locomotor activity test; type: in vivo; details: 8 20 mg/kg, 10 5 mg/kg, 12 10 mg/kg; ip 30 min before the test; first 6 minutes; vehicle 554 ± 46
Albino Swiss mice [2] = assay: Forced swim test; type: in vivo; details: 30 min before the test; for antidepressant effect in the forced swim test (in words): mice, ip
In short: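 Male Albino Swiss mice (24-28 g), kept at 20 ± 1°C with free food and water and used once. Test compound was injected 30 min before the session. Each mouse swam 6 min in a glass cylinder (25 cm high, 10 cm diameter) holding 6 cm of water at 23-25°C. An observer timed immobility (floating, small head-keeping movements) over the last 4 min, after 2 min habituation. Mean ± SEM; Dunnett's test vs vehicle.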

SMILES | Locomotor activity 6 minutes (number of light beam crossings ± S.E.M.) (Albino Swiss mice [1]) | reduction in mice immobility time (Albino Swiss mice [2]; 20 mg/kg ip) [%] | antidepressant effect in the forced swim test (in words) (Albino Swiss mice [2]) | reduction in mice immobility time (Albino Swiss mice [2]; 5 mg/kg ip) [%] | reduction in mice immobility time (Albino Swiss mice [2]; 10 mg/kg ip) [%]
CCCCCCCCN1CCN(c2ccc3cc([N+](=O)[O-])ccc3n2)CC1 [Compound 8, 2-(4-Octyl-piperazin-1-yl)-6-nitroquinoline] | 453 ± 41 | 15 | moderate antidepressant activity |  | 
CCCCCCCCCN1CCN(c2ccc3cc([N+](=O)[O-])ccc3n2)CC1 [Compound 9, 2-(4-Nonyl-piperazin-1-yl)-6-nitroquinoline] |  |  | ineffective |  | 
CCCCCCCCCCN1CCN(c2ccc3cc([N+](=O)[O-])ccc3n2)CC1 [Compound 10, 2-(4-Decylo-piperazin-1-yl)-6-nitroquinoline] | 239 ± 41 |  | moderate antidepressant activity | 12 | 
CCCCCCCCCCCN1CCN(c2ccc3cc([N+](=O)[O-])ccc3n2)CC1 [Compound 11, 2-(4-Undecyl-piperazin-1-yl)-6-nitroquinoline] |  |  | ineffective |  | 
CCCCCCCCCCCCN1CCN(c2ccc3cc([N+](=O)[O-])ccc3n2)CC1 [Compound 12, 2-(4-Dodecyl-piperazin-1-yl)-6-nitroquinoline] | 628 ± 55 |  | moderate antidepressant activity | 10 | 8

From article PMC3665732 (Chemical biology & drug design, 2013)
